Assay outcomes deposited in PubChem BioAssay by several laboratories.
Sampled rows, rich in hits. Any-hit rate of the full collection: about 3.8%.
MC4R ag barr: agonists of human melanocortin 4 receptor (MC4R) beta-arrestin. P32245. U2OS MC4R beta-arrestin complementation, luminescence; percent of melanotan II response, DMSO zero. activation, % at 8.9 µM. actives 0.98% (n = 360,000);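 active means activation above a per-plate cutoff, the mean activation of sample wells on that plate plus 3 SD, cut at about 8% in these data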
Target sequence (P32245 whole entry, looked up): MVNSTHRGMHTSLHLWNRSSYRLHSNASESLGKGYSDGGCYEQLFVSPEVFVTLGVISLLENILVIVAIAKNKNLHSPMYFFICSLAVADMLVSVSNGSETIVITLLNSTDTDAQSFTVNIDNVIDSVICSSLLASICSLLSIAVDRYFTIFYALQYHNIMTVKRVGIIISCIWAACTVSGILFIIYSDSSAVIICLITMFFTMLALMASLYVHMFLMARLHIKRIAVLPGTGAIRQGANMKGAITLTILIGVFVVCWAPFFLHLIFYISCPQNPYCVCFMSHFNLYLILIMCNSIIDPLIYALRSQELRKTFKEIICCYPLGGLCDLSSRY
Beta apoptosis: beta cell apoptosis inhibition | INS-1E cytokine-induced death, ATP luminescence, 48 h; percent of positive-control rescue, neutral wells zero | protection from apoptosis, % (no concentration beside the values) | actives 0.8% (n = 300,000) | AID 435005;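 active means Every replicate reaches about 75%, or at least half do and their mean reaches it too, limit read from the data; inconclusive means At least half of replicates reach the limit but their mean does not; inactive means Under half of replicates reach the limit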;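 further: higher means more ATP so stronger rescue from cytokine killing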
CSC inhib: cancer stem cell inhibition; cancer stem cell-like cells viability, luminescence; inhibition, % at 7.5 µM; actives 1.1% (n = 300,000); in the data active means inhibition above about 75%; inconclusive means no clear call, values can overlap the other calls; tested in HMLE shEcad cells
MC4R antag cAMP: antagonists of human melanocortin 4 receptor (MC4R); MC4R-expressing cells, MTII-stimulated cAMP, LANCE TR-FRET; P32245; inhibition, % at 6.5 µM; actives 0.48% (n = 360,000);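 active means inhibition above its plate's cutoff, the mean of tested wells on that plate plus 3 SD, cut at about 29% in these data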
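Material – human MC4R-expressing U2OS cells · Repeats – no replicates · Detection – TR-FRET with Eu-cAMP and labeled anti-cAMP, 671 nm · Times – compound 30 min, challenge 1 h, detection 1 h · Compound – single nominal compound dose of 6.5 µM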
TMEM16A act: activators or potentiators of mouse TMEM16A chloride channel; Q8BHY3; HEK293 TMEM16A/YFP-H148Q/I152L, iodide quench fluorescence; active compounds read low; B-score at 10 µM; actives 0.3% (n = 340,000); AID 623877;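 active means fluorescence-ratio B-score plate-corrected deviation score at least 3 library SD below zero, with starting fluorescence score within 5 deviations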;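 further: channel opened by trigger with iodide after compound preincubation; score built on the fluorescence ratio of max minus min over baseline; more negative score means more quench and so TMEM16A activation or potentiation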
ANO1 block: inhibitors of mouse TMEM16A calcium-activated chloride channel. Q8BHY3. actives 1.2% (n = 310,000). normalized B-score (activity score, 25-100; higher = stronger inhibition) at 10 µM. HEK293 TMEM16A/YFP iodide influx fluorescence, ionomycin. AID 588511;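 active means ratio plate-corrected score three or more library SD toward inhibition, starting fluorescence score within five deviations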;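 further: score derived from kinetic fluorescence span divided by baseline fluorescence per well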
Numbers stand for hits; . = inactive; ? = inconclusive; / = no result given; + = active, no number.

SMILES | MC4R ag barr | Beta apoptosis | CSC inhib | MC4R antag cAMP | TMEM16A act | ANO1 block
COc1ccc(N2CCN(C(=O)CSc3nnc4n3C(C)(C)Cc3ccccc3-4)CC2)cc1 | . | . | . | . | . | 25
Clc1ccc(CSc2nnc(-c3cccnc3)n2Cc2ccco2)c(Cl)c1 | . | . | 86 | . | . | .
C#CCN1C=C(C(=O)OCC)C(C)N(Cc2ccccc2I)S1(=O)=O (stereo unspecified) | . | / | / | . | -4.98 | /
COc1cccc2c1C(=O)c1c(O)c3c(c(O)c1C2=O)C[C@@](O)(C(C)=O)C[C@@H]3O[C@H]1C[C@H](N)[C@H](O)[C@H](C)O1 | . | / | / | . | . | /
COc1cc(OC)c(NC(=O)c2ccccc2F)cc1Cl | . | . | . | . | . | .
O=C(O)c1cccc(NC(=S)N/N=C/c2ccccc2OCc2cccc(Br)c2)c1 | . | / | / | . | . | /
Cc1ccc(N2NC(=O)/C(=C\c3cc4c(cc3[N+](=O)[O-])OCO4)C2=O)cc1C | . | . | 88 | . | . | .
CN(C)CCC1(C2=CCCC2)CC/C(=C/c2ccc(Cl)cc2)C1=O (stereo unspecified) | . | / | / | . | . | /
C#CCOCCOCCOCCNc1nc(N2CCN(C(=O)CCCCCCCCCCNC(=O)[C@H](CCCCN)n3cc(CCO)nn3)CC2)nc(N2CCN(C(=O)CCCCCCCCCCNC(=O)[C@@H]([C@H](C)O)n3cc(C)nn3)CC2)n1 | . | . | . | . | . | .
O=C(NCCCN1CCOCC1)c1ccc(Sc2ccc(Br)cc2)c([N+](=O)[O-])c1 | . | . | 76 | . | . | .
C=C1[C@@H](O)[C@@H]2O[C@]3(CC[C@H](/C=C/[C@@H](C)[C@@H]4CC(C)=CC5(O[C@H](C[C@@](C)(O)C(=O)OC)CC[C@H]5O)O4)O3)CC[C@H]2O[C@@H]1[C@@H](O)C[C@H](C)[C@H]1OC2(CCCCO2)CC[C@H]1C (stereo partly specified) | / | 108 | 77 | / | / | /
Cc1cc(C)n(Cc2ccc(NC(=O)c3ccc(COc4ccccc4Br)cc3)cc2)n1 | . | 78 | 125 | . | . | .
CCn1c(SCC(=O)Nc2cccc(S(=O)(=O)N(C)c3ccccc3)c2)nnc1C1CC1 | . | . | / | . | . | /
COc1ccc(-c2nn(-c3ccccc3)cc2C(=O)OCC(=O)c2ccc(C)c([N+](=O)[O-])c2)cc1 | . | 101 | . | . | . | .
O=C1C[C@H]2[C@H](CO)[C@@H](OC(=O)c3ccc(-c4ccccc4)cc3)C[C@H]2O1 | . | . | . | . | . | 25
O=C(Oc1c(Cl)cc(Cl)c2cccnc12)c1ccco1 | . | 91 | + | . | . | .
Cc1c(C(=O)OC(C)C)sc(NC(=O)C2CCCO2)c1C(=O)OC(C)C (stereo unspecified) | . | . | . | . | . | .
N#Cc1nc(-c2ccc(OCc3ccccc3Cl)cc2)oc1NCCCn1ccnc1 | / | . | 93.6 | / | / | .
O=C(COc1ccc(F)cc1Br)Nc1ccccc1N1CCOCC1 | . | / | / | . | . | /
CCOC(=O)c1sc(NC(=O)CSc2nnnn2-c2ccccc2)nc1C | . | . | . | . | . | .
Cc1ccc(C(=O)CC(Nc2ccc(F)cc2)c2ccccc2)cc1 (stereo unspecified) | 8.9 | . | . | . | . | .
CCC(/C=C1\Sc2ccc(OC)cc2N1CC)=C\c1sc2ccc(OC)cc2[n+]1CCCS(=O)(=O)[O-] | . | 103 | . | . | . | .
COC(=O)c1cc(NC(=S)Nc2cc(Cl)cc(Cl)c2)cc(C(=O)OC)c1 | . | . | . | . | . | 100
S=C(Sc1ccc(Cl)cc1)Sc1ccc(Cl)cc1 | / | . | 77 | / | / | .
O=C(Cc1c(Cl)cccc1Cl)OCC(=O)c1ccc[nH]1 | . | / | / | . | / | /
SMILES | MC4R ag barr | Beta apoptosis | CSC inhib | MC4R antag cAMP | TMEM16A act | ANO1 block
COc1cccc(-c2nc(NCc3ccco3)c3ccccc3n2)c1O | 18 | . | . | . | . | .
Cc1ccc(N=Nc2ccc(O)c3ncccc23)cc1C | . | . | . | . | . | .
COc1ccc(CN(C)C(=O)c2ccc(OCC(=O)Nc3cccc(C(F)(F)F)c3)c(OC)c2)c(OC)c1 | . | . | . | . | . | 100
CC1(C)c2ccccc2-n2c1cc1oc(=O)cc(O)c1c2=O | . | . | . | . | . | .
COc1ccc(S(=O)(=O)N2CCOC2CNC(=O)C(=O)NCCCn2ccnc2)cc1OC (stereo unspecified) | . | . | . | . | -14.9 | .
CC(CCc1ccccc1)NCc1cccc2ccccc12 (stereo unspecified) | . | . | . | . | . | .
O=C(COc1ccccc1)Nc1ccncc1 | . | . | . | . | . | .
Cc1ccc(S(=O)(=O)N/N=C2/CC(c3ccccc3)Oc3ccccc32)cc1[N+](=O)[O-] (stereo unspecified) | . | . | . | . | . | 100
CCOC(=O)c1ccc(S(=O)(=O)N2CCC(C(=O)NCC3CCCCC3)CC2)cc1 | . | . | . | . | . | /
Cc1cc(NC(=O)CCC(=O)N(Cc2ccco2)C2(C(=O)NC3CCCCC3)CCCC(C)C2)no1 (stereo unspecified) | . | . | / | . | . | .
O=c1c2cc(Cl)ccc2[nH]c(=S)n1Cc1ccco1 | . | . | / | . | . | .
COc1cc(NC(=O)Cn2cnc3c(NCc4ccccc4)ncnc32)cc(OC)c1OC | . | / | / | . | / | /
Cc1conc1NC(c1cccs1)c1ccc2cccnc2c1O (stereo unspecified) | / | 106 | 101 | / | / | .
COc1ccc(CCNc2c(C)c(C)nc3ncnn23)cc1 | . | 100 | / | . | . | .
Fc1ccc2nc(Nc3nc4c(F)cc(F)cc4s3)sc2c1 | . | 89.5 | . | . | . | .
COc1ccc(C(=O)/C=C/c2ccc(N3CCCCC3)c([N+](=O)[O-])c2)c(OC)c1 | . | . | 96.5 | . | . | .
COc1ccc(CNC(=O)c2sc(=O)n(Cc3ccccc3OC)c2C)cc1 | . | / | / | . | / | /
S=c1[nH]nc(-c2ccco2)n1/N=C/C(Cl)=C/c1ccccc1 | . | . | 83 | . | . | .
CN(CCOc1ccc(Cl)cc1)C(=O)c1cccc(S(=O)(=O)N2CCN(c3ccccc3)CC2)c1 | . | / | / | . | . | /
CC1CCCN(S(=O)(=O)c2cccc(C(=O)OCC(=O)N(C)Cc3c(F)cccc3Cl)c2)C1 (stereo unspecified) | . | . | . | . | . | /
COc1ccc(CC(N)c2csc(NC(=O)Nc3cccc(C(F)(F)F)c3)n2)cc1 (stereo unspecified) | . | / | / | . | / | /
CCN(CC)c1c(C)nc2ccc(C(=O)NCc3ccc4c(c3)OCO4)cn12 | . | / | / | . | / | /
Cc1cc(C(=O)N/N=C/c2cc(N=Nc3ccccc3)ccc2O)n[nH]1 | . | 83.3 | 108.7 | . | . | .
CCCCCn1c(N2CCC(Cc3ccccc3)CC2)nc2c1c(=O)[nH]c(=O)n2C | . | . | 118 | . | . | 100
CCOC(=O)N1CCc2c(sc3c2C(=O)NC(c2ccccc2)N3)C1 (stereo unspecified) | 9.0 | / | . | . | . | .
Cc1cc(OCC(=O)Nc2ccc(CN3CCOCC3)cc2)c2c(C)c(C)c(=O)oc2c1 | . | . | . | . | . | .
NC1=NC[C@@H](CC2CCCCC2)N1CCc1cc(C(F)(F)F)cc(C(F)(F)F)c1 | . | 108.9 | 139.1 | . | / | /
O=C(N/N=C/c1sc(N2CCOCC2)nc1-c1ccccc1)c1ccccc1Cl | . | . | . | . | . | .
Cc1cc(C(=O)Nc2sc3c(c2C#N)CCC(C)C3)cs1 (stereo unspecified) | 8.3 | . | . | . | . | .
